This is a sample that favours compounds with a hit; in the whole collection about 2.1% have one here.
PP1 inh – PP1-alpha phosphatase inhibitors, primary screen, counter-screen for PP5 inhibitor project, biochemical, fluorescence, OMFP substrate, single point | inhibition, % at 6.7 µM | purified PP1alpha | AID 2235, 2010 | 320,000 tested, 0.9% active;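 active means inhibition above the mean inhibition of all tested compounds plus 3 SD, computed separately for each screening campaign, cut at about 15% in these data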
Target sequence (P62136 whole entry, looked up): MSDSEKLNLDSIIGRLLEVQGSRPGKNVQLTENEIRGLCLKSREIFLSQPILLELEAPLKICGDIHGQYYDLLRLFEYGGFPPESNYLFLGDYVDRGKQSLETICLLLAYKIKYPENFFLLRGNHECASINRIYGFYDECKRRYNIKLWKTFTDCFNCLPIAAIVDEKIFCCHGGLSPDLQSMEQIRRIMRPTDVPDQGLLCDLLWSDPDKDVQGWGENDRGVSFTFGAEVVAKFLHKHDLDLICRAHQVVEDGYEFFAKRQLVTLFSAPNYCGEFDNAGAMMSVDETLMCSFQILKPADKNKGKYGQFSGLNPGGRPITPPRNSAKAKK
Apaf-1 inh – inhibitors of human Apaf-1 apoptosome, primary screen, biochemical, DEVD-Rh110 fluorescence, uHTS; reconstituted apoptosome caspase-3 activity; inhibition, % at 20 µM; 330,000 tested, 0.71% active; AID 489030, 2010; active means inhibition of at least 40% at 20 µM;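 further: plate controls were DMSO wells for no effect and DEVD-CHO caspase inhibitor wells for full effect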
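System – cell-free apoptosome with Apaf-1, procaspase-3 and caspase-9 · Buffer or medium – pH 7.5 Hepes buffer with CHAPS, BSA, DTT · Also added – cytochrome c with DEVD-Rh110 · Times – 30 min compound preincubation, 50 min activation, room temperature · Technique – Rh110 fluorescence intensity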
GSTO1 counter – inhibitors of recombinant GSTO1, primary screen, counter-screen for RBBP9 inhibitor project, biochemical, fluorescence polarization | Glutathione S-transferase omega-1 (Homo sapiens), P78417 | activity-based probe fluorescence polarization | inhibition, % at 5.96 µM | 300,000 tested, 1.1% active | AID 1974, 2009;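 active means inhibition above the campaign mean inhibition plus 3 SD, cut at about 35% in these data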;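 further: 0% = GSTO1-1 with DMSO and 100% = wells lacking GSTO1-1 enzyme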
PP5 inh – PP5 phosphatase inhibitors, primary screen, biochemical, fluorescence; Serine/threonine-protein phosphatase 5 (Homo sapiens), P53041; purified PP5c, OMFP substrate fluorescence; inhibition, % at 6.7 µM; 320,000 tested, 0.18% active; AID 1987, 2009;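 active means inhibition above the campaign's mean inhibition across all tested compounds plus 3 SD, cut at about 9.5% in these data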;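 further: 0% = DMSO only and 100% = 100 µM cantharidin control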
TDP2 absorb – human TDP2 enzyme inhibitors, primary screen, biochemical, epi absorbance, recombinant enzyme; AID 720702, 2013; 370,000 tested, 0.34% active; T5PNP hydrolysis, p-nitrophenol absorbance 415 nm; inhibition, % at 12.8 µM; Tyrosyl-DNA phosphodiesterase 2 (Homo sapiens), O95551;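 active means inhibition above the mean of all tested compounds plus 3 SD, set per campaign, cut at about 25% in these data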;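 further: 0% = DMSO with enzyme and 100% = buffer with substrate but no TDP2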
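Incubation: 2 h at 37 °C; Test system: recombinant human TDP2; Quantity: enzyme 120 nM; Read-out basis: percent inhibition; Medium: 50 mM Tris-HCl pH 7.5 with Mg2+, KCl, DTT, BSA; Repeats: single replicate; Compound: 12.8 µM single point, 1% DMSO; Signal: epi absorbance; Reagent: 5 mM T5PNP chromogenic substrate; Benchmarks: no-enzyme high, DMSO-plus-enzyme low.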
GSTO1 confirm – GSTO1 inhibitor hit confirmation, counter-screen for RBBP9 inhibitor project, biochemical, fluorescence polarization, triplicate | AID 2176, 2009 | 2,400 tested, 54% active | recombinant GSTO1, probe fluorescence polarization | inhibition, % at 5.96 µM | shares compounds with GSTO1 counter;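 active means inhibition above the primary screen's cutoff, its mean inhibition plus 3 SD, cut at about 35% in these data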;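 further: loss of polarization as inhibitors block binding of rhodamine sulfonate ester activity probe; 0% = GSTO1 with DMSO and 100% = wells lacking GSTO1 enzyme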
Starred values were filed as active, the others as inactive; / = not tested or not shown.

SMILES | PP1 inh | Apaf-1 inh | GSTO1 counter | PP5 inh | TDP2 absorb | GSTO1 confirm
CCOC(=O)c1ccccc1NC1c2ccccc2C(=O)N1c1ccc(C)cn1 (centres undefined) | -3 | 18 | 76* | 0 | 0 | 6
Cc1nc(-c2ccc(O)c(O)c2)cs1 | -5 | 3 | 42* | 8 | 13 | 7
COc1ccc(CNCC(O)(c2ccc(F)cc2)c2ccc(F)cc2)cc1OC | 5 | 5 | -1 | 1 | -10 | /
CCC(=O)N(Cc1ccco1)Cc1cc2cc3c(cc2[nH]c1=O)OCO3 | -1 | 0 | 0 | 0 | -8 | /
COc1cccc(Cn2cc(COC(=O)N3CCOCC3)nn2)c1 | / | / | / | / | -2 | /
Cc1ccccc1-c1nnc(NC(=O)CSc2nc3ccccc3s2)s1 | 17* | 16 | -6 | 3 | -1 | /
CCOC(=O)c1sc(NC(C)=O)nc1C | 2 | -16 | 0 | -2 | -7 | /
C[C@@H]1ON(C)[C@H]2C[C@H]3c4[nH]c5cccc(-c6ccccc6)c5c4CCN3C[C@@H]12 | / | / | / | / | -12 | /
O=[N+]([O-])c1cc(Br)cc(C=Nc2ccc3c(c2)OCO3)c1O | -3 | 4 | 43* | 0 | -2 | 38*
COC(=O)[C@]12C[C@H](CC(=O)N3CCN(C(=O)c4ccco4)CC3)C(=O)N(Cc3ccc(Cl)cc3Cl)C1=C[C@H](C(C)(C)C)O[C@@H]2C | / | / | / | / | -3 | /
O=C(O)c1ccccc1NCc1ccco1 | -2 | 1 | 1 | -2 | 16 | /
CCn1cc(C(=O)O)c(=O)c2cc(F)c(N3CCN(S(=O)(=O)c4ccc5c(c4)OCCO5)CC3)cc21 | 7 | 22 | 7 | 1 | -3 | /
COC(=O)[C@H]1C[C@@]2(N3CCCC3)c3ccccc3N[C@H]2N1S(=O)(=O)c1ccc([N+](=O)[O-])cc1 | / | / | / | / | 7 | /
Clc1ncccc1-c1nnn(-c2ccccc2)n1 | -1 | 2 | 58* | 4 | -4 | 4
O=C(CSc1nc2ncc(Br)cc2[nH]1)Nc1ccc2c(c1)OCO2 | 0 | 13 | 45* | 4 | -6 | 53*
Cc1cccc(CC(=O)Nc2ccon2)c1 | -4 | -278 | 59* | -3 | 1 | 6
O=[N+]([O-])c1cc([N+](=O)[O-])c2c(=Nc3ccccc3)n(-c3ccccc3)n(O)c2c1 | 11 | 25 | 46* | 0 | -10 | 63*
CN(C)C(=O)c1cc(C(=O)c2ccccc2)c[nH]1 | 1 | 6 | 67* | -1 | 16 | 2
N#C/C(N=Nc1ccccc1O)=N\Nc1ccccc1O | 2 | 6 | 87* | 1 | 15 | 68*
O=c1oc2ccccc2c2oc3cc(O)c(O)cc3c12 | 0 | -8 | 49* | 4 | -13 | 14
C#CCN1CC(N(C)CCCO)CS1(=O)=O (centres undefined) | / | / | / | / | 5 | /
COc1ccc(CNc2ccccc2)cc1Br | 3 | 18 | -7 | 4 | 5 | /
Cc1ccc(S(=O)(=O)c2nc(S(C)(=O)=O)sc2N2CCOCC2)cc1 | 1 | -2 | -3 | 1 | -6 | /
Cc1ccc(N=c2ssnc2Cl)cc1 | -2 | 6 | 2 | 3 | 0 | /
CCOC(=O)c1nc(N/N=C/c2ccccc2)sc1Br | 5 | 25 | 51* | -2 | 4 | 21
SMILES | PP1 inh | Apaf-1 inh | GSTO1 counter | PP5 inh | TDP2 absorb | GSTO1 confirm
COC(=O)CCCC1=CC2=C(c3ccccc3)C(=O)C(C)(OC(=O)C3CCCC3)C(=O)C2=CN1C1CCCCC1 (centres undefined) | -1 | 27 | 38* | 1 | 5 | 17
Cc1ccc(-c2csc3ncn(CC#N)c(=O)c23)cc1C | 1 | 19 | 39* | 3 | -13 | 30
CC(C)=NOc1cc(NC(=O)CCl)cc([N+](=O)[O-])c1 | -1 | 10 | 80* | 2 | 1 | 100*
CCOC(=O)C1=C(C)N(c2ccccc2)C(=O)/C1=C\c1ccc(O)c(OC)c1 | -5 | -3 | 62* | 0 | -7 | 5
C=CCn1c(COc2ccccc2)nnc1SCC(=O)c1ccc(-c2ccccc2)cc1 | / | / | / | / | -2 | /
Cc1nc(C)c(-c2csc(N)n2)s1 | -2 | -7 | 39* | -3 | 7 | 9
CC(C)C(C(=O)O)N1C(=O)/C(=C/c2cccn2C)SC1=S (centres undefined) | -6 | / | -8 | 1 | -3 | /
